This sample holds only a part of the variants without activity.
B1: tRNA (parent)
chain: GUUCCGUUGGCGUAAUGGUAACGCGUCUCCCUCCUAAGGAGAAGACUGCGGGUUCGAGUCCCGUACGGAACG

Variants of: B1
Assay: yeast fitness relative to wild type (ratio to wild type); higher = fitter; tRNA-Arg(CCU), competitive growth, 37 C, YPD
Summary of the method: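 Variants of the tRNA-Arg(CCU) gene, chemically synthesised with a 3% per-site mutation rate at 69 sites, were placed at the native genomic locus in Saccharomyces cerevisiae. The pooled strains were competed in YPD at 37°C for 24 hours in six parallel replicates. Gene amplicons from the start population and from each end population were read by 100-nucleotide paired-end sequencing. Darwinian fitness relative to wild type came from changes in genotype frequencies; genotypes needed ≥ 100 starting reads, and estimates < 0.5 were set to 0.5.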

C5U G17A A21G A37G G39C G44C C46A U54C A65C and A20C A40G G52C cannot be ordered by yeast fitness: ≤ 0.5 for the first, ≤ 0.5 for the second.

Going from G18A C46G A65U to C55A C62U C66U, the yeast fitness falls from 0.697 to 0.517.

C5U U13C U19A A21U C24A U54C U59C C66G and C11U C31G C34G A43U A69C cannot be ordered by yeast fitness: ≤ 0.5 for the first, ≤ 0.5 for the second.

Going from U28A C31A C33U A37C G50A A65U to C5U C22G, the yeast fitness rises from ≤ 0.5 to 0.991.

C34U G58C C61A A69U and C34A G41A C46A cannot be ordered by yeast fitness: ≤ 0.5 for the first, ≤ 0.5 for the second.

First: U2G G44A G51C
Second: G12A A20U G25C U53A
The yeast fitness of the first is lower: ≤ 0.5 for the first, 0.599 for the second.

First: C29G A57U
Second: U19G G23A U35G
The yeast fitness of the first is higher: 0.72 for the first, ≤ 0.5 for the second.

A14G C22A C27A C29U A42C and U3A A14C C46U cannot be ordered by yeast fitness: ≤ 0.5 for the first, ≤ 0.5 for the second.

A20C C46A C61U C66U and A21C G25C U26G U59G A65C cannot be ordered by yeast fitness: ≤ 0.5 for the first, ≤ 0.5 for the second.

Going from G38A G67C to G9C A14C G18A G44C A57C, the yeast fitness falls from 0.776 to ≤ 0.5.

Compared with G9A C29U C55U, G23A C30A C55U is lower in yeast fitness: 0.535 for the first, ≤ 0.5 for the second.

Compared with C4U A15C, U8C C22A C33G G39C C46U is lower in yeast fitness: 0.763 for the first, ≤ 0.5 for the second.

Going from C29U A40U A57G U64C to C11U A45U A65C, the yeast fitness rises from ≤ 0.5 to 0.733.

Going from U2A A15G A37U C49G to C11G C30U A65G, the yeast fitness rises from ≤ 0.5 to 0.595.

C34A A37U G52A and C11G C24G C27G G48C cannot be ordered by yeast fitness: ≤ 0.5 for the first, ≤ 0.5 for the second.

Compared with C4U C11U A15G, G39C A43C G56A C60G is lower in yeast fitness: 0.713 for the first, ≤ 0.5 for the second.

First: G25A U54C
Second: C11U A20U C60U
The yeast fitness of the first is higher: 0.87 for the first, ≤ 0.5 for the second.

First: G18C A36U A70U
Second: U7G C30G
The yeast fitness of the first is lower: ≤ 0.5 for the first, 0.509 for the second.

Compared with C34U A45C C60A, G18A C22A C61A A65G A70U is higher in yeast fitness: ≤ 0.5 for the first, 0.585 for the second.

Compared with G17C A21U A57U, U32C A43G is higher in yeast fitness: 0.564 for the first, 0.998 for the second.

Going from C27U G44C G68A to C11U C22G A40C G41A U47A U53C G67C, the yeast fitness falls from 0.666 to ≤ 0.5.

Compared with G12C A20C C30U C31G, U28A U59A is higher in yeast fitness: ≤ 0.5 for the first, 0.633 for the second.

Compared with C33G C34A A40C, U2G A69C A70G is higher in yeast fitness: ≤ 0.5 for the first, 0.57 for the second.

C24G A40U G67C and U26A A40U G58A A70C cannot be ordered by yeast fitness: ≤ 0.5 for the first, ≤ 0.5 for the second.

First: U3C A40G C46A
Second: G10C G23C G48A G52A U53C C61A
The yeast fitness of the first is higher: 0.966 for the first, 0.52 for the second.

Compared with U8A A40G U64C, C29G G48C is lower in yeast fitness: 0.623 for the first, 0.563 for the second.

A20C A21C G39A U53A and G6C C11G A15G C66A cannot be ordered by yeast fitness: ≤ 0.5 for the first, ≤ 0.5 for the second.

First: A40C A70G
Second: C4G U16C A45G
The yeast fitness of the first is higher: 0.979 for the first, 0.597 for the second.

Going from U2C G23A C33G U35G C60U C62G to C4G A21U, the yeast fitness rises from ≤ 0.5 to 0.696.

G9C G12A C29A G38A A69G and G6A A21G A43U A70G cannot be ordered by yeast fitness: ≤ 0.5 for the first, ≤ 0.5 for the second.

Going from A42U C60G to A20G G50C U54G, the yeast fitness falls from 0.579 to ≤ 0.5.

First: C4A C46U U47C C55U
Second: G9A A57G G67A
The yeast fitness of the first is lower: ≤ 0.5 for the first, 0.558 for the second.

First: G52A A69U
Second: A14C C29U C46A
The yeast fitness of the first is higher: 0.853 for the first, ≤ 0.5 for the second.

Going from A14C A43U to C24G C66U, the yeast fitness falls from 0.731 to 0.533.

Going from C5G U35A G51A to C4G G9C C33G, the yeast fitness rises from ≤ 0.5 to 0.674.

Compared with U19G A20U C27G C66U, G6C G67C is higher in yeast fitness: ≤ 0.5 for the first, 0.75 for the second.

Compared with C5A G9C A36U G50A, G12A C22A is higher in yeast fitness: 0.536 for the first, 1.03 for the second.

Compared with C24G U26A C46A C62U, A20C A36C is lower in yeast fitness: 0.578 for the first, ≤ 0.5 for the second.

Compared with C4A A37G, C5A A14C is lower in yeast fitness: 0.754 for the first, 0.603 for the second.

First: U35G U64C A70G
Second: A14U A36U G63A
The yeast fitness of the first is lower: ≤ 0.5 for the first, 0.533 for the second.

Going from U7C C30G A40U A70U to C22A C33A A36U U53A U54A, the yeast fitness rises from ≤ 0.5 to 0.551.

First: G39C C46A C62G
Second: C24U C30U A40C G68C
The yeast fitness of the first is lower: ≤ 0.5 for the first, 0.545 for the second.

Going from C5G G67C to C4U A57C C61U A70U, the yeast fitness falls from 0.99 to ≤ 0.5.

G6C C30A C34A A43C C62U and U2A A42G C61U G63A cannot be ordered by yeast fitness: ≤ 0.5 for the first, ≤ 0.5 for the second.

Compared with G12A C27G C34A C49A C60G C61U, U2A G52C is higher in yeast fitness: 0.527 for the first, 0.65 for the second.

First: A15U G18C A36G A37C G50A
Second: U54A C55G A65C
The yeast fitness of the first is lower: ≤ 0.5 for the first, 0.627 for the second.

Going from G17C G48C A65G to U13C G50A, the yeast fitness rises from 0.562 to 0.874.

Going from G17U A21C G25C to A40U G48C C49U, the yeast fitness rises from 0.541 to 0.586.

First: C30G A40G
Second: C4A C62G C66U
The yeast fitness of the first is higher: 0.605 for the first, ≤ 0.5 for the second.

Compared with C4A C11A, C11U A69C A70U is higher in yeast fitness: 0.6 for the first, 0.814 for the second.

First: U8C G39C U47C U59C
Second: C4U C30A C55G
The yeast fitness of the first is lower: ≤ 0.5 for the first, 0.549 for the second.

Compared with U7C U47C C62G, C30U G41C is higher in yeast fitness: ≤ 0.5 for the first, 0.651 for the second.

Going from G25C G51A G67A to C4G C30G C55U, the yeast fitness falls from 0.73 to ≤ 0.5.

First: A43U C60A
Second: C4A U7A C31U C61G
The yeast fitness of the first is higher: 0.59 for the first, ≤ 0.5 for the second.

Going from U16G A70G to C29U C33U, the yeast fitness falls from 1.03 to 0.826.

First: C4U G12A G48C
Second: U7A G50C
The yeast fitness of the first is lower: 0.648 for the first, 0.684 for the second.

Compared with A15G A20U C33A A36C A42U C55G C60A A69G, U16C C49G is higher in yeast fitness: 0.594 for the first, 0.909 for the second.

Going from G52A G67C to G39A A43U U53A A57U A65U, the yeast fitness falls from 0.796 to ≤ 0.5.

First: C5G A69C A70G
Second: A42C G58C
The yeast fitness of the first is lower: 0.692 for the first, 0.975 for the second.

Compared with G38U G67C, A15G A20G is higher in yeast fitness: 0.772 for the first, 1.04 for the second.

A14C G25C C27G C34U U35A G38A G56A U59G and C4A U32G A45G C49U A70U cannot be ordered by yeast fitness: ≤ 0.5 for the first, ≤ 0.5 for the second.

First: C24U A42G
Second: U13C U26A C27U
The yeast fitness of the first is higher: 0.956 for the first, 0.593 for the second.

First: U8C C24G
Second: C46U C60G
The yeast fitness of the first is lower: 0.576 for the first, 0.627 for the second.

First: A14U C49G C60A
Second: U16A C22A G56A
The yeast fitness of the first is lower: ≤ 0.5 for the first, 0.696 for the second.

G25C G41C C46U C61G and U16G C34U C60A A70C cannot be ordered by yeast fitness: ≤ 0.5 for the first, ≤ 0.5 for the second.

Going from A42U A70G to A20C C30A, the yeast fitness falls from 1 to 0.746.

First: A20G G68U
Second: C24A C30U C34A A45G A57U C62U
The yeast fitness of the first is higher: 0.866 for the first, ≤ 0.5 for the second.

Compared with C5G U26C A36C, G6A A21C C62U is lower in yeast fitness: 0.547 for the first, ≤ 0.5 for the second.

Compared with C11G A14G U35A C66U, U19G G39A is higher in yeast fitness: 0.535 for the first, 1.07 for the second.

First: U32C C60U
Second: C4A A20G C24A G52C U54A
The yeast fitness of the first is higher: 0.642 for the first, ≤ 0.5 for the second.

Compared with C49U G58C, C4A G6A A14G A65G is lower in yeast fitness: 1 for the first, ≤ 0.5 for the second.

G12C G17C C22A G58A and C5G C61G A65U cannot be ordered by yeast fitness: ≤ 0.5 for the first, ≤ 0.5 for the second.

First: C27G C33U A45U
Second: U13G G58A
The yeast fitness of the first is lower: 0.568 for the first, 1.08 for the second.

A21G C33A G51A A57U A65U and A15U G23C C33A G67C cannot be ordered by yeast fitness: ≤ 0.5 for the first, ≤ 0.5 for the second.

Going from U3G C24U C34U A40G C55G to A57C C61A G67A, the yeast fitness rises from ≤ 0.5 to 0.56.

Compared with A43C A57C A70U, C31U U54G is higher in yeast fitness: 0.53 for the first, 0.535 for the second.

Compared with G9A C11G U13G G23C C34U C49U U59C C66U, A57U U59A A69C is higher in yeast fitness: ≤ 0.5 for the first, 0.654 for the second.

C27A C31G A57C U64A G68A and C11G C24U G25A A42G cannot be ordered by yeast fitness: ≤ 0.5 for the first, ≤ 0.5 for the second.

First: G9A U19A A43G A69C
Second: C11G C29U C31U C34U C62A C66U
The yeast fitness of the first is higher: 0.541 for the first, ≤ 0.5 for the second.

C29A C30U U64C and U2G C4G C31A A37C cannot be ordered by yeast fitness: ≤ 0.5 for the first, ≤ 0.5 for the second.

Compared with A36C A37G C55A, C4G A14G C24U U32G A43G C66U is lower in yeast fitness: 0.534 for the first, ≤ 0.5 for the second.

Going from A14G A42C to U2A C5U G23A A37G A69G A70U, the yeast fitness rises from 0.762 to 0.845.

First: C4U A14G C34G G50C G56C
Second: C24U C33U G41A C61U
The yeast fitness of the first is higher: 0.637 for the first, ≤ 0.5 for the second.

In the case of U32A A37G G48A C60G G68A, the yeast fitness is reported as ≤ 0.5.

— the RNAGym collection of RNA variant scans (doi:10.1126/science.aae0568)
